Reference: ChEMBL document CHEMBL1157083, “Characterization of tamulamides A and B, polyethers isolated from the marine dinoflagellate Karenia brevis” (J Nat Prod, 2010)

Assays:
Ovis aries [1] = assay: Bronchoconstriction in sheep asthma model assessed as pulmonary airflow resistance at 10 pg/ml administered through aerosol for 20 breaths by pneumotachography relative to control; assay type: functional
[2] = Displacement of [3H]PbTx-3 from rat brain synaptosome voltage-sensitive sodium channel site 5 after 1 hr by rapid filtration based scintillation counting; assay type: tissue-based
How it was run: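 Rat brain synaptosomes (0.1 mg protein/mL final) were incubated on ice for at least 1 h with about 1.5 nM [3H]-PbTx-3 and competitor (0 to 10 μM). Buffer was HEPES/choline chloride medium, pH 7.4, with 1 mg/mL BSA. Bound label was filtered and counted by scintillation. Apparent Ki came from one-site competition fits, with ≥3 experiments each run in duplicate or triplicate.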

Ovis aries [3] = assay: Bronchoconstriction in sheep 1988 asthma model assessed as pulmonary airflow resistance at 10 pg/ml administered through aerosol for 20 breaths by pneumotachography relative to control; assay type: functional
Gambusia affinis [4] = assay: Toxicity in mosquito fish at 25 to 200 nM up to 24 hrs; assay type: organism-based; conditions: in vivo, 0.2 µM
How it was run: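 Fish each received 0.2 mL test solution or EtOH vehicle (0.2 mL), giving final water concentrations of 0, 25, 50, 100 or 200 nM. PbTx-2 positive control at 200 nM. Five fish per concentration. Monitored for 24 hours or until death; time of death as mean ± S.E.M., two-way Student's t-test.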

Ovis aries [5] = assay: Bronchoconstriction in sheep 2164 asthma model assessed as pulmonary airflow resistance at 10 pg/ml administered through aerosol for 20 breaths by pneumotachography relative to control; assay type: functional
Ovis aries [6] = assay: Bronchoconstriction in sheep 2263 asthma model assessed as pulmonary airflow resistance at 10 pg/ml administered through aerosol for 20 breaths by pneumotachography relative to control; assay type: functional
Ovis aries [7] = assay: Bronchoconstriction in sheep 2297 asthma model assessed as pulmonary airflow resistance at 10 pg/ml administered through aerosol for 20 breaths by pneumotachography relative to control; assay type: functional
Gambusia affinis [8] = assay: Toxicity in mosquito fish assessed as time required for mortality at 200 nM; assay type: organism-based; conditions: in vivo, 0.2 µM
How it was run: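 Fish received 0.2 mL of test solution or an EtOH vehicle in tank water, giving 25-200 nM final. Five fish were used per concentration. Fish were watched for 24 h or until death. Time of death in minutes is given as mean ± S.E.M., compared by t-test.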

## C=C(COC(=O)c1ccc2ccccc2c1)C[C@@H]1C[C@H](O)[C@]2(C)O[C@@H]3C[C@@H]4O[C@@H]5C[C@]6(C)O[C@]7(C)CC[C@@H]8O[C@@H]9C[C@]%10(C)O[C@@H]%11C(C)=CC(=O)O[C@H]%11C[C@H]%10O[C@H]9C[C@@H](C)[C@H]8O[C@H]7C[C@H]6O[C@@]5(C)C/C=C\[C@H]4O[C@H]3C[C@H]2O1
Ovis aries [1]
  Activity: 0%

## CC(=O)NC[C@@H]1O[C@@H]2C[C@]3(C)O[C@@H]4C=C[C@@H]5O[C@@H]6C=C[C@@H]7O[C@H](/C=C/C=C/C=O)C=C[C@H]7O[C@H]6C[C@H]5O[C@@]4(C)C[C@H]3O[C@H]2C[C@H]1O [TAMULAMIDE A]
[2]
  Ki: 2500 nM
Ovis aries [3]
  Activity: 39%
Gambusia affinis [4]
  Activity: Non-toxic
Ovis aries [5]
  Activity: 43%
Ovis aries [6]
  Activity: 42%
Ovis aries [7]
  Activity: 34%

## C=C/C=C\CC[C@H]1O[C@H]2CC[C@@]3(C)O[C@H]4[C@@H](O)C[C@@]5(C)O[C@@H](CC/C=C(C)/C(C)=C/C=O)[C@@H](C)C[C@H]5O[C@@H]4C[C@@H]3O[C@@H]2CC[C@@]1(C)O [BREVENAL]
[2]
  Ki: 170 nM
Ovis aries [1]
  Activity: 4%

## C=C(C=O)C[C@@H]1C[C@H](O)[C@]2(C)O[C@@H]3C[C@@H]4O[C@@H]5C[C@]6(C)O[C@]7(C)CC[C@@H]8O[C@@H]9C[C@]%10(C)O[C@@H]%11C(C)=CC(=O)O[C@H]%11C[C@H]%10O[C@H]9C[C@@H](C)[C@H]8O[C@H]7C[C@H]6O[C@@]5(C)C/C=C\[C@H]4O[C@H]3C[C@H]2O1 [BREVETOXIN B]
[2]
  Ki: 1.2 nM
Gambusia affinis [8]
  Activity: Toxic
Ovis aries [1]
  Activity: 226%

## CC(=O)NC[C@@H]1O[C@@H]2C[C@]3(C)O[C@@H]4C=C[C@@H]5O[C@@H]6C=C[C@@H]7O[C@H](/C=C/C=C/C=O)C=C[C@H]7O[C@H]6C[C@H]5O[C@H]4C[C@H]3O[C@H]2C[C@H]1O [TAMULAMIDE B]
[2]
  Ki: 210 nM
Ovis aries [3]
  Activity: 36%
Gambusia affinis [4]
  Activity: Non-toxic
Ovis aries [5]
  Activity: 34%
Ovis aries [6]
  Activity: 37%
Ovis aries [7]
  Activity: 33%
